# What was measured:
# Enterococcus faecalis = assay: Activity against Streptococcus faecalis (IID 682); assay type: functional
# Summary of the method: (§1)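 Agar dilution MIC: serial 2-fold dilutions in Mueller-Hinton agar, inoculum about 10^6 CFU/mL, incubated at 37 °C for 18 h. The MIC is the lowest concentration that prevents visible bacterial growth.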
# Klebsiella aerogenes = assay: Activity against Enterobacter aerogenes (ATCC 13048); assay type: functional; summary of the method: as §1
# [1] = tested on: Pseudomonas cepacia (Burkholderia cepacia); assay: Activity against Pseudomonas cepacia (IID-1341)
# Staphylococcus aureus [2] = assay: Activity against Staphylococcus aureus (IID 803); assay type: functional; summary of the method: as §1
# Bacillus subtilis = assay: Activity against Bacillus subtilis (ATCC 6633); assay type: functional; summary of the method: as §1
# Pseudomonas aeruginosa = assay: Activity against Pseudomonas aeruginosa (E-2); assay type: functional; summary of the method: as §1
# Escherichia coli [3] = assay: Activity against Escherichia coli (K-12 C600); assay type: functional; summary of the method: as §1
# [4] = tested on: Staphylococcus epidermidis; assay: Activity against Staphylococcus epidermidis (IAM 1296); assay type: functional; summary of the method: as §1
# Nucleic Acid = assay: Inhibitory effect on DNA gyrase supercoiling activity from Escherichia coli K-12 C600; assay type: functional
# Escherichia coli [5] = assay: Activity against Escherichia coli (KC-14); assay type: functional; summary of the method: as §1
# Klebsiella pneumoniae = assay: Activity against Klebsiella pneumoniae (PCI-602); assay type: functional; summary of the method: as §1
# [6] = tested on: Acinetobacter calcoaceticus; assay: Activity against Acinetobacter calcoaceticus (AC54); assay type: functional; summary of the method: as §1
# Staphylococcus aureus [7] = assay: Activity against Staphylococcus aureus (FDA207PJC-1); assay type: functional; summary of the method: as §1
# Burkholderia cepacia = assay: Activity against Pseudomonas cepacia (IID-1341); assay type: functional; summary of the method: as §1
SMILES,MIC (Enterococcus faecalis),MIC (Klebsiella aerogenes),MIC [1],MIC (Staphylococcus aureus [2]),MIC (Bacillus subtilis),MIC (Pseudomonas aeruginosa),MIC (Escherichia coli [3]),MIC [4],IC50 (Nucleic Acid),MIC (Escherichia coli [5]),MIC (Klebsiella pneumoniae),MIC [6],MIC (Staphylococcus aureus [7]),MIC (Burkholderia cepacia)
CC1COc2c(C(=O)O)c(=O)c3cc(F)c(N4CCN(C)CC4)nc3n21 (centres undefined),> 25 µg/mL,6.25 µg/mL,> 25 µg/mL,12.5 µg/mL,3.13 µg/mL,> 25 µg/mL,12.5 µg/mL,> 25 µg/mL,6.11 µg/mL,6.25 µg/mL,0.78 µg/mL,> 25 µg/mL,12.5 µg/mL,
CCn1cc(C(=O)O)c(=O)c2cc(F)c(N3CCNCC3)nc21 [ENOXACIN],3.13 µg/mL,0.2 µg/mL,,0.78 µg/mL,0.2 µg/mL,1.56 µg/mL,0.2 µg/mL,3.13 µg/mL,,0.2 µg/mL,0.1 µg/mL,3.13 µg/mL,0.78 µg/mL,6.25 µg/mL
CC1COc2c(N3CCN(C)CC3)c(F)cc3c(=O)c(C(=O)O)cn1c23 (centres undefined) [OFLOXACIN],1.56 µg/mL,0.1 µg/mL,,0.39 µg/mL,0.1 µg/mL,1.56 µg/mL,0.2 µg/mL,0.78 µg/mL,0.59 µg/mL,0.1 µg/mL,0.05 µg/mL,0.39 µg/mL,0.39 µg/mL,6.25 µg/mL

# Further lines, results first:
MIC (Enterococcus faecalis),MIC (Klebsiella aerogenes),MIC [1],MIC (Staphylococcus aureus [2]),MIC (Bacillus subtilis),MIC (Pseudomonas aeruginosa),MIC (Escherichia coli [3]),MIC [4],IC50 (Nucleic Acid),MIC (Escherichia coli [5]),MIC (Klebsiella pneumoniae),MIC [6],MIC (Staphylococcus aureus [7]),MIC (Burkholderia cepacia),SMILES
100 µg/mL,50 µg/mL,,100 µg/mL,25 µg/mL,100 µg/mL,50 µg/mL,100 µg/mL,> 25 µg/mL,50 µg/mL,6.25 µg/mL,100 µg/mL,100 µg/mL,100 µg/mL,CN1CCN(c2nc3c(cc2F)c(=O)c(C(=O)O)c2n3CCN2C)CC1
6.25 µg/mL,0.2 µg/mL,,0.39 µg/mL,0.1 µg/mL,1.56 µg/mL,0.2 µg/mL,1.56 µg/mL,0.52 µg/mL,0.2 µg/mL,0.05 µg/mL,0.39 µg/mL,0.39 µg/mL,3.13 µg/mL,CN1CCN(c2nc3c(cc2F)c(=O)c(C(=O)O)c2n3CCS2)CC1
